Experimental data taken from PMC3501270 (Bioorganic & medicinal chemistry, 2012).

Columns and labels:
wild-type Smo = wild-type Smo (Homo sapiens, UniProt Q99835); assay type: binding; settings: 25 nM [3H]-cyclopamine; competitor 0 – 10 µM
[1] = biological target: Smo-D473H mutant receptor (Homo sapiens, UniProt Q99835, D473H); assay type: binding; settings: for displacement of [3H]-cyclopamine from Smo-D473H: U2OS cells overexpressing Smo-D473H, competitor up to 10 µM
[2] = tested on: Smo-633 receptor and βarr2-GFP; assay: Smo/βarr2-GFP translocation primary high-throughput confocal imaging assay; assay type: cell-based; settings: U2OS cells stably expressing Smo-633 and βarr2-GFP; 5 µM, 6 hours
[3] = tested on: Shh-induced Gli reporter activity; settings: 1 µM concentration; cited from earlier work
Hh-dependent hair growth = assay: Hh-dependent hair regrowth after depilation; assay type: in vivo, mouse; settings: C57BL female mice, topical 30 µl of 0.5 mM daily for 2 weeks
How it was run: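 Eight-week-old female C57BL/6 mice in telogen phase had the dorsum shaved. The lower half of the shaved area was depilated with Nair for 2 min and rinsed with water. Test compound in 95% acetone/5% DMSO, or vehicle alone, was applied topically to the depilated skin. Brief 3% isoflurane anaesthesia was used for all procedures. Five mice per group; hair regrowth assessed at 2 weeks.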

[4] = biological target: vasopressin2 receptor (V2R) (Homo sapiens, UniProt P30518); assay: V2R/βarr2-GFP aggregation control assay; assay type: cell-based; settings: arginine vasopressin stimulated cells; Supplementary Figure 3
[5] = Storage stability in solution; assay type: physicochemical; settings: room temperature, DMSO or methanolic solution, 1 week

Sequence of Smo-D473H mutant receptor (Q99835 28-787 D473H): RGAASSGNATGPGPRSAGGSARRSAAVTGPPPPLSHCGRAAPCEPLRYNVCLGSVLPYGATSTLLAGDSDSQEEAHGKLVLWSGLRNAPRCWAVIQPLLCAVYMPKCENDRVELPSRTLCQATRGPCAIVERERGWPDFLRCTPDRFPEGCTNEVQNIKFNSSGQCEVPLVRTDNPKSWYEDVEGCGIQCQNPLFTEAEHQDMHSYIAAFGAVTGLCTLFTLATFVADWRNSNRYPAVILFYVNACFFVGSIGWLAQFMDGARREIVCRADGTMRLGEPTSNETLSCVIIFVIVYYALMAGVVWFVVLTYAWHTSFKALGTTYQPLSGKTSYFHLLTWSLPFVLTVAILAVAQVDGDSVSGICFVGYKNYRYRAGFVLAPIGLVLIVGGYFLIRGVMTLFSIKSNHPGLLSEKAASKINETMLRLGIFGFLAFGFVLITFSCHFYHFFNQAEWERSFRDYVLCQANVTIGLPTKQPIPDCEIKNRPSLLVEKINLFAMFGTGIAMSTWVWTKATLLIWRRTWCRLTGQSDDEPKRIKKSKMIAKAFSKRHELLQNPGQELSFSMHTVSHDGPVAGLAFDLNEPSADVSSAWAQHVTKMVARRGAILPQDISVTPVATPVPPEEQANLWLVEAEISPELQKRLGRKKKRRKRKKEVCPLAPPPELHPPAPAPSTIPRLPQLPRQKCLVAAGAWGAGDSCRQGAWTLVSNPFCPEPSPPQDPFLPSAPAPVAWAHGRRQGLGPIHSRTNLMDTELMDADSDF
Sequence of wild-type Smo (Q99835 28-787): as the sequence (Q99835 28-787 D473H) above, with H446D counted along it
Sequence of vasopressin2 receptor (V2R) (P30518 whole entry, species assumed): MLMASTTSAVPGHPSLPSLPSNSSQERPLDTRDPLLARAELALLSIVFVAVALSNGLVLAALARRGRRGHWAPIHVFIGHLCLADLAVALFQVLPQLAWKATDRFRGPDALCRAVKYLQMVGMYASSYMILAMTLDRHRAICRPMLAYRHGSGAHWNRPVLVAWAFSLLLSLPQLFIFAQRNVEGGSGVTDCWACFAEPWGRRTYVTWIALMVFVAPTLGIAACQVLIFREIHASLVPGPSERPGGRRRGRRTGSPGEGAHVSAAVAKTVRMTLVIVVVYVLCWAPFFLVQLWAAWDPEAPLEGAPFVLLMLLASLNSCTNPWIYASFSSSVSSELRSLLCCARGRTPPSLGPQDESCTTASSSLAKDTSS

SMILES | displacement of [3H]-cyclopamine from wild-type Smo (wild-type Smo) | binding affinity to the mutant receptor (Ki not determinable) ([1]; Smo-D473H, up to 10 uM) | displacement of [3H]-cyclopamine from Smo-D473H [1] | inhibition of intracellular βarr2-GFP aggregation [2] | inhibition of Gli-reporter activity at 1 µM [3] | right shift in affinity, SmoD473H versus wild-type Smo ([1]; ratio of Ki mutant / wild-type) | Hh-induced hair growth (Hh-dependent hair growth) | aggregation of V2R and βarr2-GFP [4] | activity after storage in solution [5]
Cc1c(C(=O)Nc2ccc(N3C[C@@H](C)O[C@@H](C)C3)nc2)cccc1-c1ccc(OC(F)(F)F)cc1 [LDE-225, Erismodegib] | completely displaced | too weak | largely ineffective |  |  |  |  |  | 
CS(=O)(=O)c1ccc(C(=O)Nc2ccc(Cl)c(-c3ccccn3)c2)c(Cl)c1 [GDC-0449, Vismodegib] | completely displaced |  | only partially displaced |  |  |  |  |  | 
CC1=C2C[C@H]3[C@@H](CC=C4C[C@@H](O)CC[C@@]43C)[C@@H]2CC[C@]12O[C@@H]1C[C@H](C)CN[C@H]1[C@H]2C [cyclopamine] | completely displaced |  | completely displace | inhibits the aggregation of βarr2-GFP | strong inhibition |  |  |  | 
O=C(NC1CCN(Cc2ccc(N3CCC(NC(=O)c4cccc(-c5cccnc5)c4)CC3)nc2)CC1)c1cccc(-c2cccnc2)c1 [Compound A8] | completely displaced |  | completely displace | confirmed |  | approximately 13 fold | largely inhibited | not inhibited | retained activity
